Results published in ChEMBL document CHEMBL1833793 (Bioorg Med Chem Lett, 2011).

Assays:
[1] = target: T1, Neuropeptide Y receptor type 5 (Homo sapiens, UniProt Q15761); assay: Antagonist activity at human NPY5 receptor assessed as calcium mobilization by FLIPR assay; format: functional
T1 sequence (Q15761 whole entry): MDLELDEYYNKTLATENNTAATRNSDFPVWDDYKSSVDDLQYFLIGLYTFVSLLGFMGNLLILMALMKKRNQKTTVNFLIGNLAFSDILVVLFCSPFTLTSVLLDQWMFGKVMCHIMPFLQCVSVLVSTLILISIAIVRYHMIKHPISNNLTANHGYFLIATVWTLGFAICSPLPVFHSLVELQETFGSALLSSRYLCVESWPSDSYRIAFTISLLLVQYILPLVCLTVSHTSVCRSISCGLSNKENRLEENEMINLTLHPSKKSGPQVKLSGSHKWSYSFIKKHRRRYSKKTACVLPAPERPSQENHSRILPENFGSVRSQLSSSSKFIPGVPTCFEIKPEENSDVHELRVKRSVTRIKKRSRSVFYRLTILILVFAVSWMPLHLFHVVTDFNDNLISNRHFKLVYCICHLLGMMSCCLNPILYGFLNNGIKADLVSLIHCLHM

[2] = Plasma concentration in rat at 10 mg/kg, po after 4 hrs; format: ADME, organism-based; parameters: dose 10 mg/kg, route oral
Outline: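 Single oral dose of 10 mg/kg in rats, two animals. Plasma was sampled at 4 h and the two values averaged. LOQ 2 ng/mL.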

[3] = target: T1, Neuropeptide Y receptor type 5; assay: Binding affinity to human NPY5 receptor
Liver microsomes [4] = assay: Intrinsic clearance in human liver microsome; format: ADME
Liver microsomes [5] = assay: Intrinsic clearance in rat liver microsome; format: ADME
[6] = Drug uptake in rat brain at 10 mg/kg, po after 4 hrs; format: ADME, organism-based; parameters: dose 10 mg/kg, route oral; details: read-out: Drug uptake
Outline: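 Rat single oral dose of 10 mg/kg, two animals; plasma and brain homogenate levels measured at 4 h and averaged; quantification limit 2 ng/mL plasma, 2 ng/g brain.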

[7] = target: T2, Neuropeptide Y receptor type 1 (Homo sapiens, UniProt P25929); assay: Antagonist activity at human NPY1 receptor assessed as calcium mobilization by FLIPR assay; format: functional
T2 sequence (P25929 whole entry): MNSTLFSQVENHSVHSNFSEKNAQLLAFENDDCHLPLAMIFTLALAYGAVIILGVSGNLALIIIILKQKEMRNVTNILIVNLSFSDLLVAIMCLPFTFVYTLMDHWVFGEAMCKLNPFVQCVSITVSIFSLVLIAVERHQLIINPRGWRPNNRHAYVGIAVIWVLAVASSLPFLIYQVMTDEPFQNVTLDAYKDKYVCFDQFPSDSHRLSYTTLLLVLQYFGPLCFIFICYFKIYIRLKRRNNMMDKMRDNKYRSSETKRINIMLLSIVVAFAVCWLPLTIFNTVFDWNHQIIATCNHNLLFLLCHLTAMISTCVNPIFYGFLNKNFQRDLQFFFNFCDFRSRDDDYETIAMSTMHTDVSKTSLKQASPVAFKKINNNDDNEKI

[8] = target: T3, Neuropeptide Y receptor type 2 (Homo sapiens, UniProt P49146); assay: Antagonist activity at human NPY2 receptor assessed as calcium mobilization by FLIPR assay; format: functional
T3 sequence (P49146 whole entry): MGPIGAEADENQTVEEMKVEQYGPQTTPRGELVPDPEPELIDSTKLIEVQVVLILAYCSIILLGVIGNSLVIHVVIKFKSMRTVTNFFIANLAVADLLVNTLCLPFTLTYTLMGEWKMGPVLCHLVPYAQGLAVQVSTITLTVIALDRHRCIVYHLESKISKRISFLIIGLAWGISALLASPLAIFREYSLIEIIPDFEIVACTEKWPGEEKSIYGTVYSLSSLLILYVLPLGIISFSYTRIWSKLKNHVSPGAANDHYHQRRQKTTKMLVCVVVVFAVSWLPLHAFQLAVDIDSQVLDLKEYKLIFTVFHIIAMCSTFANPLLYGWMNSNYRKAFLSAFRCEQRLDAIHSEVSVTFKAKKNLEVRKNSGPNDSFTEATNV

[9] = target: Neuropeptide Y receptor type 4 (Homo sapiens, UniProt P50391); assay: Antagonist activity at human NPY4 receptor assessed as calcium mobilization by FLIPR assay; format: functional
[10] = target: T2, Neuropeptide Y receptor type 1; assay: Binding affinity to NPY1 receptor
[11] = target: T1, Neuropeptide Y receptor type 5; assay: Binding affinity to NPY5 receptor
Rattus norvegicus = assay: Antistress activity against chronic mild stress Sprague-Dawley rat model assessed as increase sucrose consumption at 5 mg/kg, ip bid measured after 4 weeks; format: functional; details: route intraperitoneal

Sequence of Neuropeptide Y receptor type 4 (P50391 whole entry): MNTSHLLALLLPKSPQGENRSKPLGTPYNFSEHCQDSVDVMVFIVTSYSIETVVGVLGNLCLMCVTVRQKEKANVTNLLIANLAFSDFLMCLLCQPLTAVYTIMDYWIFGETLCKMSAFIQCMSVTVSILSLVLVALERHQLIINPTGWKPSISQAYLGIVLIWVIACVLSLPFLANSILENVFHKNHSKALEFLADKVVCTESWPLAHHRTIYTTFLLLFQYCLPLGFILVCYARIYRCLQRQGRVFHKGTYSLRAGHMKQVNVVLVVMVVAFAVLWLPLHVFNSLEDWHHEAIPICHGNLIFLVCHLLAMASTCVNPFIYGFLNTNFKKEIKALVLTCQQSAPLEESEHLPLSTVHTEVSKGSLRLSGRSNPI

Row | Structure (SMILES) | IC50 [1] | Ki [3] | also measured
1 | CS(=O)(=O)N[C@H]1CC[C@H](Nc2nc3c(s2)CCCc2ccc(F)cc2-3)CC1 | 8.8 nM | 27 nM | –
2 | CS(=O)(=O)NC[C@H]1CC[C@H](Nc2nc3c(s2)CCOc2ccccc2-3)CC1 | 3.9 nM | 16.1 nM | –
3 | O=S(=O)(NC[C@H]1CC[C@H](Nc2nc3c(s2)CCSc2ccccc2-3)CC1)c1cccc2ccccc12 | 43.6 nM | 13.9 nM | –
4 | CS(=O)(=O)NCCCCCNc1nc2c(s1)CCSc1ccccc1-2 | 5 nM | 8.8 nM | –
5 | CC(C)S(=O)(=O)NCCCCCNc1nc2c(s1)CCCc1ccc(F)cc1-2 | 98.7 nM | 46 nM | –
6 | COc1ccccc1CNCCCCCCNCCSSCCNCCCCCCNCc1ccccc1OC [BENEXTRAMINE] | – | – | Ki [10]: 1800 nM; Ki [11]: 5000 nM
7 | Cn1cnc(S(=O)(=O)NC[C@H]2CC[C@H](Nc3nc4c(s3)CCSc3ccccc3-4)CC2)c1 | 10.4 nM | 21.5 nM | –
8 | CS(=O)(=O)NCCCCCNc1nc2c(s1)CCCc1ccc(F)cc1-2 | 0.9 nM | – | –
9 | CN(C)CCC[C@@]1(c2ccc(F)cc2)OCc2cc(C#N)ccc21 [ESCITALOPRAM] | – | – | Activity (Rattus norvegicus): >10%

More lines, main results first:

Row | IC50 [1] | Ki [3] | Structure (SMILES) | also measured
10 | 0.6 nM | 0.8 nM | CCS(=O)(=O)NCCCCCNc1nc2c(s1)CCSc1ccccc1-2 | concentration at 4 h [2]: 14 ng/mL
11 | – | 2.4 nM | CC(C)S(=O)(=O)NCCOCCNc1nc2c(s1)CCCc1ccc(F)cc1-2 | –
12 | 1.9 nM | 3.4 nM | O=S(=O)(CC(F)(F)F)NCCCCNc1nc2c(s1)CCCc1ccc(F)cc1-2 | –
13 | – | 1.7 nM | CS(=O)(=O)NCCCCCNc1nc2c(s1)CCSc1ccc(F)cc1-2 | CL (Liver microsomes [4]): 6.8 L/min; CL (Liver microsomes [5]): 89 mL/min; concentration at 4 h [2]: 61 ng/mL; concentration at 4 h [6]: 140 ng/g
14 | 34.6 nM | 4.9 nM | COc1ccc(C)cc1S(=O)(=O)NC[C@H]1CC[C@H](Nc2nc3c(s2)CCSc2ccccc2-3)CC1 | IC50 [7]: > 1000 nM; IC50 [8]: > 1000 nM; IC50 [9]: > 1000 nM
15 | – | 1.1 nM | CS(=O)(=O)NC[C@H]1CC[C@H](Nc2nc3c(s2)CCCc2ccc(F)cc2-3)CC1 | –
16 | 9.9 nM | 7.5 nM | O=S(=O)(CC(F)(F)F)NCCCCCNc1nc2c(s1)CCCc1ccc(F)cc1-2 | –
17 | 3.8 nM | 1.9 nM | O=S(=O)(NC[C@H]1CC[C@H](Nc2nc3c(s2)CCSc2ccccc2-3)CC1)c1cccs1 | IC50 [7]: > 1000 nM; IC50 [8]: > 1000 nM; IC50 [9]: > 1000 nM; CL (Liver microsomes [4]): 6.9 L/min; CL (Liver microsomes [5]): 120 mL/min; concentration at 4 h [2]: 8 ng/mL; concentration at 4 h [6]: 10 ng/g
18 | 1.3 nM | 0.9 nM | CCS(=O)(=O)NCCCCCNc1nc2c(s1)CCCc1ccc(F)cc1-2 | –
19 | – | 6.7 nM | COc1ccc2c(c1)OCCc1sc(NC[C@H]3CC[C@H](NS(C)(=O)=O)CC3)nc1-2 | –
20 | 30.8 nM | 2.8 nM | CCS(=O)(=O)NC[C@H]1CC[C@H](Nc2nc3c(s2)CCSc2ccccc2-3)CC1 | IC50 [7]: > 1000 nM; IC50 [8]: > 1000 nM; IC50 [9]: > 1000 nM
21 | – | 1.1 nM | COc1cccc2c1OCCc1sc(N[C@H]3CC[C@H](CNS(C)(=O)=O)CC3)nc1-2 | –
